Ba/F3 V617F tox: reduce viability of Ba/F3 cells dependent on JAK2V617F | Ba/F3 EpoR-JAK2V617F viability, ATP luminescence | inhibition, % at 5.6 µM | actives 1.1% (n = 220,000);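 active = inhibition above the campaign mean plus 3 SD over all tested compounds, cut at about 24% in these data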;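 also: cytokine-independent growth of Ba/F3 cells driven by EpoR plus mutant JAK2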
bCat nuc transl: modulators of beta-catenin nuclear translocation; nuclear translocation activity, % at 5 µM; HeLa beta-catenin nuclear translocation, immunofluorescence imaging; actives 0.3% (n = 190,000);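 active = nuclear translocation activity above 50% at 5 µM, with a well cell count of 50 or more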;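 also: per-cell ratio of nuclear to cytoplasmic median beta-catenin stain intensity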
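Test system: human HeLa cell line; Doses: 5 µM primary, 0.02–20 µM confirmation; Incubation: 24 h compound exposure, 37°C; Detection: beta-catenin immunofluorescence imaging with DAPI; Read-out: beta-catenin nuclear/cytoplasmic ratio, % activation.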
BaF3 tox: parental Ba/F3 viability inhibition as JAK2V617F counter-screen; inhibition, % at 5.6 µM; actives 1.1% (n = 220,000); CellTiter-Glo ATP luminescence; AID 1486;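 active = inhibition above a per-campaign cutoff, the mean inhibition of all tested compounds plus 3 SD, cut at about 27% in these data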
MT stabilizer: microtubule stabilization, imaging screen | HeLa tubulin immunostaining HCS, 24 h; share of cells brighter than vehicle mean+2SD | % tubulin-high responders, % at 10 µM | actives 0.83% (n = 200,000) | AID 2205;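 active = plate Z-score above 3 for both tubulin-high and condensed-nucleus cell shares, with cell loss under 80%, at 10 µM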;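 also: anti alpha tubulin signal scored within the nucleus-defined area of each cell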
KLF5 inhibitor: suppresses KLF5 promoter-driven expression | inhibition, % at 5 µM | AID 1700 | actives 0.23% (n = 290,000) | DLD-1 KLF5 promoter-luciferase reporter, luminescence;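 active = inhibition above a per-plate limit of that plate's mean compound inhibition plus 3 SD, cut at about 60% in these data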;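 also: higher means less KLF5 promoter-driven luciferase light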
IEC-6 cytotox: counter-screen for KLF5 inhibitors: cytotoxicity in IEC-6 cells; inhibition, % at 5 µM; actives 0.78% (n = 290,000); IEC-6 cytotoxicity, luminescence viability; in the data active = inhibition above about 22%
Hits are given with their value; - = inactive; . = no result shown. This is a sample that favours compounds with a hit; in the whole collection about 2.1% have one here.

SMILES | Ba/F3 V617F tox | bCat nuc transl | BaF3 tox | MT stabilizer | KLF5 inhibitor | IEC-6 cytotox
O=c1oc2ccccc2cc1-c1nnc(NCc2ccco2)s1 | - | . | - | 20.1 | - | -
S=C(Nc1ccccc1)N1CCCCC1 | - | - | - | - | - | -
ClC(/C=N/n1cnnc1)=C/c1ccccc1 | - | - | - | . | - | -
CCOC(=O)c1c(C)[nH]c(C)c1S(=O)(=O)NCc1cc(C)ccc1C | . | . | . | . | - | -
CCOc1ccc(S(=O)(=O)N2CCC(C(=O)OC(C)C(=O)N(C)C3CCCCC3)CC2)cc1 (centres undefined) | . | . | . | . | - | -
CCOc1ccc(NC(=O)c2ccco2)c([N+](=O)[O-])c1 | - | - | - | 12 | - | -
CC1=C(C(=O)Nc2cccc(C(=O)NC3CCCC(C)C3C)c2)SCCO1 (centres undefined) | . | . | . | . | - | -
COc1cc2c(cc1OC)CN(C(=O)c1ccc3nc[nH]c3c1)CC2 | - | 82.3 | - | 17.9 | - | -
Cc1nn(C)c(C)c1CNC(=O)c1cnn2c1NC(c1ccccc1)CC2C(F)(F)F (centres undefined) | - | - | - | - | - | -
O=c1c2cccnc2[nH]c(=S)n1CCCN1CCN(c2ccc(F)cc2)CC1 | - | - | - | - | - | -
CCCN(CCO)Cc1ccc(F)c(Br)c1 | - | - | - | - | - | -
COc1ccc(OC)c(NS(=O)(=O)c2ccc(Cl)s2)c1 | - | - | - | - | - | -
Cc1cccc(N2CCN(C(=O)c3ccc4c(c3)OCCO4)CC2C)c1 (centres undefined) | - | - | - | 13 | - | -
CC(C)(C)C(=O)NN=C1CCC(c2ccccc2)CC1 (centres undefined) | . | . | . | . | - | -
COc1cccc(C(=O)NC(C)CCc2ccccc2)c1 (centres undefined) | . | . | . | . | - | -
O=C(/C=C/Nc1ccc(S(=O)(=O)Nc2cnc3ccccc3n2)cc1)c1ccccc1 | - | - | 51.8 | . | - | -
CCCc1n(CC(O)COCC2CC=CCC2)c2ccccc2[n+]1C (centres undefined) | 33.0 | - | 65.9 | - | - | -
CN(C)S(=O)(=O)c1cccc(NC(=S)N(CCC#N)Cc2cccnc2)c1 | - | - | - | - | - | -
COc1ccc(CCN2C(=O)NC(NS(=O)(=O)c3ccc(NC(C)=O)cc3)(C(F)(F)F)C2=O)cc1OC (centres undefined) | - | - | - | - | - | -
FC(F)(F)c1cc(-c2ccco2)nc(NCc2cccnc2)n1 | - | 61 | - | - | - | -
O=C(N1CCN(c2ccccn2)CC1)N1c2ccccc2Sc2ccccc21 | 71 | - | 76 | 31 | - | -
O=C(Cn1cnc2sc(-c3ccccc3)cc2c1=O)NCc1ccccc1 | - | . | - | 36 | - | -
CCCS(=O)(=O)c1nc(S(=O)(=O)c2ccc(C)cc2)c(N2CCCC(C)C2)s1 (centres undefined) | . | . | . | . | - | -
CCCC(C)C(=O)OCC(=O)NCc1ccc(OC)c(OC)c1 (centres undefined) | - | - | - | - | - | -
C=CCN(c1cccc(C(F)(F)F)c1)S(=O)(=O)c1cccc(C(=O)OCC(=O)NCCC)c1 | - | - | - | - | - | -
SMILES | Ba/F3 V617F tox | bCat nuc transl | BaF3 tox | MT stabilizer | KLF5 inhibitor | IEC-6 cytotox
COc1cccc(C(=O)Oc2ccc(/C=N/Nc3ccc(C(=O)O)cc3)cc2OC)c1 | . | . | . | . | - | -
COc1ccc(/C=N/Nc2ccc([N+](=O)[O-])cc2)cc1Cn1cc([N+](=O)[O-])cn1 | - | 51 | - | - | - | -
Cn1cc(CCC(=O)N2CCCC(CCC(=O)NCc3ccc(F)c(F)c3)C2)cn1 (centres undefined) | - | - | - | - | - | -
Cc1ccc(C2Nc3ccccc3C(=O)N2Cc2ccco2)cc1 (centres undefined) | - | - | - | 18 | - | -
Cc1ccc(S(=O)(=O)Nc2ccccc2-c2ccccc2NS(=O)(=O)c2ccc(C)cc2)cc1 | - | - | - | - | - | -
O=C(c1cccn2c(=O)c3cc4ccccc4cc3nc12)N1CCN(c2ccccc2)CC1 | - | - | - | - | - | -
COc1cc(/C=C2\COC/C(=C\c3cc(OC)c(OC)c(OC)c3)C2=O)cc(OC)c1OC | 99 | - | 105 | . | - | -
Cc1cc(-c2ccccc2)nc2[n+]1CCN2C | 67.9 | - | 61.8 | - | - | -
COc1ccc(CC(=O)Oc2cc(C)[nH]c(=O)c2[N+](=O)[O-])cc1 | - | - | - | - | - | -
CCN(CC)c1ccc(NC(=O)c2ccc(=O)[nH]c2)cc1S(=O)(=O)Nc1ccccc1OC | - | - | - | 28 | - | -
CC(=O)Nc1cccc(Oc2ncnc3scc(-c4ccc(C(C)C)cc4)c23)c1 | - | - | - | - | - | 26
COc1ccc(OC)c(NC(=O)CC2Oc3ccccc3NC2=O)c1 (centres undefined) | . | . | . | . | - | -
CN(C)c1ccc(/C=N/NC(=O)c2ccccc2Cl)cc1 | - | 77 | - | 21 | - | -
COC(=O)Oc1ccc(/C=C/C(=O)OC(C)C)cc1OC(=O)OC | 71 | - | 35 | - | - | -
COC(=O)CCC(=O)N1CCCC(CNS(=O)(=O)c2ccc(OC)cc2)C1 (centres undefined) | - | - | - | - | - | -
COCCCNc1nc(N)c([N+](=O)[O-])c(Nc2cc(OC)ccc2OC)n1 | - | - | - | . | - | -
CC(C)(C)NC(=O)CSc1nc(-c2ccc(F)cc2)cs1 | - | - | - | - | - | -
Cc1c(NC(=O)Nc2cccs2)cccc1[N+](=O)[O-] | - | - | 29 | - | - | -
CC1CCCCC1NC(=O)CCn1c(=O)sc2ccccc21 (centres undefined) | . | . | . | . | - | -
COc1cc(C(=O)NCCOc2cccc3cccnc23)cc(OC)c1OC | - | - | - | 39.6 | - | -
O=C(CCc1nc(-c2ccccc2)no1)NCC1CCCO1 (centres undefined) | - | - | - | - | - | -
CCc1nnc(SCc2cn3c(C)cc(C)nc3n2)n1N | - | - | - | - | - | -
Cc1nnc(SCC(=O)NCC(=O)Nc2ccc(F)c(F)c2F)n1Cc1ccccc1 | - | - | - | - | - | -
O=c1c2ccccc2[nH]c(=S)n1-c1cccc(S(=O)(=O)N2CCCC2)c1 | - | - | - | - | - | -
Cc1cc(=O)[nH]c(SCC(=O)/C=C2\N(C)c3ccccc3C2(C)C)n1 | 67 | - | 62 | - | - | -
Oc1c(CN2CCCCC2)cc(Br)c2cccnc12 | 44 | - | 27 | - | - | -
COc1ccc(-c2noc(=O)n2Cc2cc(C)ccc2C)cc1 | - | - | - | 11.4 | - | -
Cc1ccc(NC2=C(CC(=O)O)C(c3ccccc3)N(c3ccc(C)cc3)C2=O)cc1 (centres undefined) | - | - | - | 12 | - | -
Cc1ccc(S(=O)(=O)N(C)c2ccc3sc(C)nc3c2)cc1 | - | - | - | 18 | - | -
